ChEMBL document CHEMBL1649151, “Urinary bactericidal activity of Doripenem versus that of levofloxacin in patients with complicated urinary tract infections or pyelonephritis” (Antimicrob Agents Chemother, 2009)
In brackets after ≈: the same amount, converted by molar mass.

Tests used:
Escherichia coli [1] = test: Antimicrobial activity against Escherichia coli 1949820 B-N isolated from patient with pyelonephritis assessed as >3-log reduction in urinary bacterial titer after 24 hrs; format: functional, Urine
Summary of the method: (§1)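 Urine was collected on day 3 of i.v. therapy (steady state) over 4-h intervals from infusion start (0–4 to 20–24 h), stored at –80°C and sterile filtered. It was serially diluted twofold (1:0 up to 1:131,072) in the patient's own pre-dose drug-free urine. Microdilution used a final inoculum of 1.0 x 10^6 to 9.5 x 10^6 CFU/ml, incubated 18 h at 37°C in air. 10 µl was subcultured onto 5% blood Columbia agar for 24 h at 37°C. The bactericidal endpoint was >99.9% (>3-log) kill, reported as a reciprocal titer.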

Staphylococcus aureus [2] = test: Antimicrobial activity against Staphylococcus aureus 1134684 isolated from patient with pyelonephritis assessed as >3-log reduction in urinary bacterial titer after 24 hrs; format: functional, Urine
Summary of the method: (§2)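 Patient urine was collected on day 3 of i.v. therapy (steady state) over 4-h intervals after infusion start, stored at –80°C, and sterile filtered. It was twofold serially diluted (1:0 to 1:131,072) in the patient's own pre-dose drug-free urine, inoculated to 1.0 x 10^6–9.5 x 10^6 CFU/ml, and incubated for 18 h at 37°C. Subcultures were grown on blood agar for 24 h. The UBT is the reciprocal of the highest dilution giving >99.9% kill.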

Proteus mirabilis [3] = test: Antimicrobial activity against Proteus mirabilis 1134841 isolated from patient with pyelonephritis assessed as >3-log reduction in urinary bacterial titer after 24 hrs; format: functional, Urine; summary of the method: as §2
Pseudomonas aeruginosa [4] = test: Antimicrobial activity against Pseudomonas aeruginosa […] assessed as >3-log reduction in urinary bacterial titer after 24 hrs; format: functional, Urine; summary of the method: as §2
Escherichia coli [5] = test: Antimicrobial activity against Escherichia coli 1949821 B-M isolated from patient with pyelonephritis assessed as >3-log reduction in urinary bacterial titer after 20 hrs; format: functional, Urine; summary of the method: as §1
Staphylococcus aureus [6] = test: Antimicrobial activity against Staphylococcus aureus 1134684 isolated from patient with pyelonephritis assessed as >3-log reduction in urinary bacterial titer after 20 hrs; format: functional, Urine; summary of the method: as §2
Pseudomonas aeruginosa [7] = test: Antimicrobial activity against Pseudomonas aeruginosa 1134642 isolated from patient with pyelonephritis assessed as >3-log reduction in urinary bacterial titer after 20 hrs; format: functional, Urine; summary of the method: as §2
Proteus mirabilis [8] = test: Antimicrobial activity against Proteus mirabilis 1134841 isolated from patient with pyelonephritis assessed as >3-log reduction in urinary bacterial titer after 20 hrs; format: functional, Urine; summary of the method: as §2
Enterococcus faecalis [9] = test: Antimicrobial activity against Enterococcus faecalis 1780065 B-B isolated from patient with pyelonephritis assessed as >3-log reduction in urinary bacterial titer after 16 hrs; format: functional, Urine
Summary of the method: (§3)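 Urine was collected before dosing and on day 3 of i.v. therapy (steady state), in 4-h intervals from infusion start (0–4 to 20–24 h), stored at −80°C and sterile filtered. It was serially diluted twofold (1:0 to 1:131,072) in the patient's drug-free pre-dose urine. Microdilution used an inoculum of 1.0 x 10^6–9.5 x 10^6 CFU/ml, incubated 18 h at 37°C, then subcultured 24 h on blood agar. The endpoint was >99.9% kill, reported as reciprocal titer.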

Staphylococcus aureus [10] = test: Antimicrobial activity against Staphylococcus aureus 1134684 isolated from patient with pyelonephritis assessed as >3-log reduction in urinary bacterial titer after 16 hrs; format: functional, Urine; summary of the method: as §2
Escherichia coli [11] = test: Antimicrobial activity against Escherichia coli 1135121 isolated from patient with pyelonephritis assessed as >3-log reduction in urinary bacterial titer after 16 hrs; format: functional, Urine; summary of the method: as §3
Pseudomonas aeruginosa [12] = test: Antimicrobial activity against Pseudomonas aeruginosa […] assessed as >3-log reduction in urinary bacterial titer after 16 hrs; format: functional, Urine; summary of the method: as §2
Enterococcus faecalis [13] = test: Antimicrobial activity against Enterococcus faecalis 1780065 B-B isolated from patient with pyelonephritis assessed as >3-log reduction in urinary bacterial titer after 12 hrs; format: functional, Urine; summary of the method: as §3
Escherichia coli [14] = test: Antimicrobial activity against Escherichia coli 1949820 B-N isolated from patient with pyelonephritis assessed as >3-log reduction in urinary bacterial titer after 12 hrs; format: functional, Urine; summary of the method: as §1
Pseudomonas aeruginosa [15] = test: Antimicrobial activity against Pseudomonas aeruginosa 1134642 isolated from patient with pyelonephritis assessed as >3-log reduction in urinary bacterial titer after 12 hrs; format: functional, Urine; summary of the method: as §2
Escherichia coli [16] = test: Antimicrobial activity against Escherichia coli 1949821 B-M isolated from patient with pyelonephritis assessed as >3-log reduction in urinary bacterial titer after 8 hrs; format: functional, Urine; summary of the method: as §2
Enterococcus faecalis [17] = test: Antimicrobial activity against Enterococcus faecalis 1780065 B-B isolated from patient with pyelonephritis assessed as >3-log reduction in urinary bacterial titer after 8 hrs; format: functional, Urine; summary of the method: as §3
Escherichia coli [18] = test: Antimicrobial activity against Escherichia coli 1949820 B-N isolated from patient with pyelonephritis assessed as >3-log reduction in urinary bacterial titer after 8 hrs; format: functional, Urine; summary of the method: as §1
Staphylococcus aureus [19] = test: Antimicrobial activity against Staphylococcus aureus 1134684 isolated from patient with pyelonephritis assessed as >3-log reduction in urinary bacterial titer after 8 hrs; format: functional, Urine; summary of the method: as §2
Pseudomonas aeruginosa [20] = test: Antimicrobial activity against Pseudomonas aeruginosa 1134642 isolated from patient with pyelonephritis assessed as >3-log reduction in urinary bacterial titer after 8 hrs; format: functional, Urine; summary of the method: as §2
Pseudomonas aeruginosa [21] = test: Antimicrobial activity against Pseudomonas aeruginosa ATCC 27853 isolated from patient with pyelonephritis assessed as >3-log reduction in urinary bacterial titer after 8 hrs; format: functional, Urine; summary of the method: as §2
Escherichia coli [22] = test: Antimicrobial activity against Escherichia coli 1949821 B-M isolated from patient with pyelonephritis assessed as >3-log reduction in urinary bacterial titer after 4 hrs; format: functional, Urine; summary of the method: as §1
Escherichia coli [23] = test: Antimicrobial activity against Escherichia coli 1949820 B-N isolated from patient with pyelonephritis assessed as >3-log reduction in urinary bacterial titer after 4 hrs; format: functional, Urine; summary of the method: as §1
Staphylococcus aureus [24] = test: Antimicrobial activity against Staphylococcus aureus 1134684 isolated from patient with pyelonephritis assessed as >3-log reduction in urinary bacterial titer after 4 hrs; format: functional, Urine; summary of the method: as §2
Pseudomonas aeruginosa [25] = test: Antimicrobial activity against Pseudomonas aeruginosa 1134642 isolated from patient with pyelonephritis assessed as >3-log reduction in urinary bacterial titer after 4 hrs; format: functional, Urine; summary of the method: as §2
Escherichia coli [26] = test: Antimicrobial activity against Escherichia coli 1135121 isolated from patient with pyelonephritis assessed as >3-log reduction in urinary bacterial titer after 4 hrs; format: functional, Urine; summary of the method: as §3
Proteus mirabilis [27] = test: Antimicrobial activity against Proteus mirabilis 1134841 isolated from patient with pyelonephritis assessed as >3-log reduction in urinary bacterial titer after 4 hrs; format: functional, Urine; summary of the method: as §2
Pseudomonas aeruginosa [28] = test: Antimicrobial activity against Pseudomonas aeruginosa […] assessed as >3-log reduction in urinary bacterial titer after 4 hrs; format: functional, Urine; summary of the method: as §2
Escherichia coli [29] = test: Antimicrobial activity against Escherichia coli 1889646 B-F isolated from patient with pyelonephritis by Etest; format: functional
Enterococcus faecalis [30] = test: Antimicrobial activity against Enterococcus faecalis 1780065 B-B isolated from patient with pyelonephritis by Etest; format: functional
Escherichia coli [31] = test: Antimicrobial activity against Escherichia coli 1949820 B-N isolated from patient with pyelonephritis by Etest; format: functional
Staphylococcus aureus [32] = test: Antimicrobial activity against Staphylococcus aureus 1134684 isolated from patient with pyelonephritis by Etest; format: functional
Pseudomonas aeruginosa [33] = test: Antimicrobial activity against Pseudomonas aeruginosa 1134642 isolated from patient with pyelonephritis by Etest; format: functional
Proteus mirabilis [34] = test: Antimicrobial activity against Proteus mirabilis 1134841 isolated from patient with pyelonephritis by Etest; format: functional
Escherichia coli [35] = test: Antimicrobial activity against Escherichia coli 1135121 isolated from patient with pyelonephritis by Etest; format: functional
[36] = Drug excretion in pyelonephritis patient urine at 250 mg/kg, iv administered every 24 hrs; format: ADME, organism-based; set-up: dose 250 mg/kg, route intravenous; conditions: human, read-out: Activity

Row | Structure (SMILES) | Time (Escherichia coli [1]) | urinary bactericidal titer (Staphylococcus aureus [2]) | urinary bactericidal titer (Proteus mirabilis [3]) | urinary bactericidal titer (Pseudomonas aeruginosa [4]) | urinary bactericidal titer (Escherichia coli [5]) | urinary bactericidal titer (Staphylococcus aureus [6]) | urinary bactericidal titer (Pseudomonas aeruginosa [7]) | urinary bactericidal titer (Proteus mirabilis [8]) | Time (Enterococcus faecalis [9]) | urinary bactericidal titer (Staphylococcus aureus [10]) | urinary bactericidal titer (Escherichia coli [11]) | urinary bactericidal titer (Pseudomonas aeruginosa [12]) | urinary bactericidal titer (Enterococcus faecalis [13]) | urinary bactericidal titer (Pseudomonas aeruginosa [15]) | urinary bactericidal titer (Escherichia coli [16]) | Time (Enterococcus faecalis [17]) | urinary bactericidal titer (Escherichia coli [18]) | urinary bactericidal titer (Staphylococcus aureus [19]) | urinary bactericidal titer (Pseudomonas aeruginosa [20]) | urinary bactericidal titer (Pseudomonas aeruginosa [21]) | other results
1 | C[C@H]1COc2c(N3CCN(C)CC3)c(F)cc3c(=O)c(C(=O)O)cn1c23.C[C@H]1COc2c(N3CCN(C)CC3)c(F)cc3c(=O)c(C(=O)O)cn1c23.O [LEVOFLOXACIN] | 0 h | 2 reciprocal titer | 0 reciprocal titer | 4 reciprocal titer | 48 titer | 2 reciprocal titer | 1 reciprocal titer | 0 reciprocal titer | 16 h | 4 reciprocal titer | 2.5 reciprocal titer | 8 reciprocal titer | 16 reciprocal titer | 1 reciprocal titer | 128 titer | 16 h | 2 titer | 4 reciprocal titer | 2 reciprocal titer | 16 reciprocal titer | Time (Escherichia coli [14]): 0.5 h; Time (Escherichia coli [22]): 192 h; urinary bactericidal titer (Escherichia coli [23]): 4 titer; urinary bactericidal titer (Staphylococcus aureus [24]): 8 reciprocal titer; urinary bactericidal titer (Pseudomonas aeruginosa [25]): 2 reciprocal titer; urinary bactericidal titer (Escherichia coli [26]): 8 reciprocal titer; urinary bactericidal titer (Proteus mirabilis [27]): 0 reciprocal titer; urinary bactericidal titer (Pseudomonas aeruginosa [28]): 16 reciprocal titer; MIC (Escherichia coli [29]): > 8 µg/mL; MIC (Enterococcus faecalis [30]): 1 µg/mL; MIC (Escherichia coli [31]): 8 µg/mL; MIC (Staphylococcus aureus [32]): 4 µg/mL; MIC (Pseudomonas aeruginosa [33]): 16 µg/mL; MIC (Proteus mirabilis [34]): > 8 µg/mL; MIC (Escherichia coli [35]): 4 µg/mL; dose excreted at 24 h [36]: 80%
2 | C[C@@H](O)[C@H]1C(=O)N2C(C(=O)O)=C(S[C@@H]3CN[C@H](CNS(N)(=O)=O)C3)[C@H](C)[C@H]12 [DORIPENEM] | 5120 h | 1.5 reciprocal titer | 512 reciprocal titer | 512 reciprocal titer | 32800 titer | 8 reciprocal titer | 4096 reciprocal titer | 8192 reciprocal titer | 48 h | 4 reciprocal titer | 8192 reciprocal titer | 1540 reciprocal titer | 192 reciprocal titer | 6140 reciprocal titer | 12300 titer | 32 h | 12300 titer | 4 reciprocal titer | 1024 reciprocal titer | 1024 reciprocal titer | urinary bactericidal titer (Escherichia coli [14]): 32800; urinary bactericidal titer (Escherichia coli [22]): 32800; urinary bactericidal titer (Escherichia coli [23]): 32800 titer; urinary bactericidal titer (Staphylococcus aureus [24]): 8 reciprocal titer; urinary bactericidal titer (Pseudomonas aeruginosa [25]): 4096 reciprocal titer; urinary bactericidal titer (Escherichia coli [26]): 49200 reciprocal titer; urinary bactericidal titer (Proteus mirabilis [27]): 2048 reciprocal titer; urinary bactericidal titer (Pseudomonas aeruginosa [28]): 2048 reciprocal titer; MIC (Escherichia coli [29]): 0.03 µg/mL (≈ 0.0713 µM); MIC (Enterococcus faecalis [30]): 4 µg/mL (≈ 9.51 µM); MIC (Escherichia coli [31]): 0.03 µg/mL (≈ 0.0713 µM); MIC (Staphylococcus aureus [32]): 32 µg/mL (≈ 76.1 µM); MIC (Pseudomonas aeruginosa [33]): 2 µg/mL (≈ 4.76 µM); MIC (Proteus mirabilis [34]): 0.03 µg/mL (≈ 0.0713 µM); MIC (Escherichia coli [35]): ≤ 0.015 µg/mL; dose excreted at 24 h [36]: 80%
